These results are taken from ChEMBL document CHEMBL4014289, “Synthesis and evaluation of a ligand targeting the μ and δ opioid receptors for drug delivery to lung cancer” (Bioorg Med Chem Lett, 2017).

Active and inactive are the calls of the source. The calls are words filed in the database; no cut-off is given here.

Series [1] has as its target Mu-type opioid receptor (Homo sapiens) (UniProt P35372). Put plainly: Binding affinity to mu opioid receptor (unknown origin) expressed in HEK cells at 25 nM by confocal microscopic method. Format: cell-based. The method, boiled down:
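HEK cells transfected to overexpress the μ-opioid receptor were treated with 25 nM rhodamine-labelled naltrexone-derived conjugate for 1 h. […] Cell-associated fluorescence and internalisation were imaged by confocal microscopy.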

Series [2] relates to Kidney. Put plainly: Drug uptake in Nu/Nu mouse kidney xenografted with HEK cells expressing delta opioid receptor (unknown origin). In kind it is ADME, tissue-based. The method, boiled down: (§1)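 Mice carrying HEK xenografts transfected with μ (HEK-mu) or δ (HEK-delta) opioid receptor. […] Mice were sacrificed at 4 h, and organs and tissues were collected and weighed. Radioactivity was counted against a standard tube and expressed as %ID/gram.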

Series [3] has as its system Intestine. The experiment in a line: Drug uptake in Nu/Nu mouse intestine xenografted with HEK cells expressing delta opioid receptor (unknown origin). Format: ADME, tissue-based. The method, boiled down: as §1
Another series concerns Spleen. The experiment in a line: Drug uptake in Nu/Nu mouse spleen xenografted with HEK cells expressing delta opioid receptor (unknown origin). In kind it is ADME, tissue-based. The method, boiled down:
as §1

In another series the test system is Liver. The experiment in a line: Drug uptake in Nu/Nu mouse liver xenografted with HEK cells expressing delta opioid receptor (unknown origin). Format: ADME, tissue-based. The method, boiled down:
as §1

Series [4] in a line: Drug uptake in Nu/Nu mouse skin xenografted with HEK cells expressing delta opioid receptor (unknown origin). In kind it is ADME, Zone of skin. The method, boiled down:
as §1

Series [5] in a line: Drug uptake in Nu/Nu mouse tumor xenografted with HEK cells expressing delta opioid receptor (unknown origin). In kind it is ADME, Neoplasm. The method, boiled down:
as §1

For a further series, the system named is Heart. Put plainly: Drug uptake in Nu/Nu mouse heart xenografted with HEK cells expressing delta opioid receptor (unknown origin). Format: ADME, tissue-based. The method, boiled down:
as §1

Series [6] can be described thus: Drug uptake in Nu/Nu mouse skin xenografted with HEK cells expressing mu opioid receptor (unknown origin). In kind it is ADME, Zone of skin. The method, boiled down:
as §1

Series [7] relates to Kidney. Put plainly: Drug uptake in Nu/Nu mouse kidney xenografted with HEK cells expressing mu opioid receptor (unknown origin). Format: ADME, tissue-based. The method, boiled down: as §1
Series [8] deals with Intestine. Put plainly: Drug uptake in Nu/Nu mouse intestine xenografted with HEK cells expressing mu opioid receptor (unknown origin). In kind it is ADME, tissue-based. The method, boiled down:
as §1

The nature of series [9]: Drug uptake in Nu/Nu mouse tumor xenografted with HEK cells expressing mu opioid receptor (unknown origin). Format: ADME, Neoplasm. The method, boiled down:
as §1

For series [10], the target named is Delta-type opioid receptor (Homo sapiens) (UniProt P41143). The experiment in a line: Binding affinity to delta opioid receptor (unknown origin) expressed in HEK cells at 10 nM in presence of DOR antagonist […] after 1 hr by confocal microscopic method. In kind it is cell-based. The method, boiled down:
(§2)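 HEK cells transfected to overexpress the δ-opioid receptor were incubated with a rhodamine-labelled naltrexone-derived conjugate for 1 h. They were given the conjugate alone or with a 100-fold higher concentration of naltrindole as competitor. Uptake and internalisation were imaged by confocal microscopy.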

For series [11] the target is unchanged. Put plainly: Binding affinity to delta opioid receptor (unknown origin) expressed in HEK cells at 10 nM by confocal microscopic method. In kind it is cell-based. The method, boiled down:
as §2

A short description of series [12]: Antitumor activity against human SQC cells xenografted in nude mouse model assessed as tumor growth inhibition at 0.1 mg/kg administered daily relative to control. Format: functional. To be noted: read-out: TGI. In general terms: A xenograft is tissue or cells of one species grown in another, often human tumour cells in immunodeficient mice.
Series [13] is described as follows: Displacement of [3H]DADLE from delta opioid receptor in guinea pig brain membrane. In kind it is cell membranes, Cavia porcellus. A general note: Loss of bound radioactivity is the signal in a displacement assay; it reports binding, not function.

Sequence of Delta-type opioid receptor (Homo sapiens) (P41143 whole entry): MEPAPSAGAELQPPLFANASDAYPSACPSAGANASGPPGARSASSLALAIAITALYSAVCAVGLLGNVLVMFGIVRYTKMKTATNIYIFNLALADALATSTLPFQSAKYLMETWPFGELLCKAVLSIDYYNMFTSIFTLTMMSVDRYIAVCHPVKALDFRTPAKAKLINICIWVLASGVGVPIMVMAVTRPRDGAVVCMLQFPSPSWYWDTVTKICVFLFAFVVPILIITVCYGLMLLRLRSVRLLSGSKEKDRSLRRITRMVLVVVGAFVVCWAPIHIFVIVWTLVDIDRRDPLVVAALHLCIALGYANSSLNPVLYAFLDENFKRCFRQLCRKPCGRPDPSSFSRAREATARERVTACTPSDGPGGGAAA
Sequence of Mu-type opioid receptor (Homo sapiens) (P35372 whole entry): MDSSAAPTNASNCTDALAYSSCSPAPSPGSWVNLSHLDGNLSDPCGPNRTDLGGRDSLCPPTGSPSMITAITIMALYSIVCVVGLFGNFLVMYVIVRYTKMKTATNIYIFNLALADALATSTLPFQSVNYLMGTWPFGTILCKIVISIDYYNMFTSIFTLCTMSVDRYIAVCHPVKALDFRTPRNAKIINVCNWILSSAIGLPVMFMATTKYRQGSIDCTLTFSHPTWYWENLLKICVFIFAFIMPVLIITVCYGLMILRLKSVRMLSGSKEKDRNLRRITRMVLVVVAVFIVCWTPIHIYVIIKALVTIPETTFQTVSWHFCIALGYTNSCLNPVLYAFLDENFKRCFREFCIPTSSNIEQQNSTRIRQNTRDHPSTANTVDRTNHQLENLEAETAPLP

For `CCN(CC)c1ccc2c(-c3ccc(NC(=S)NCC(=O)NCC(=O)N[C@@H]4CC[C@@]5(O)[C@H]6Cc7ccc(O)c8c7[C@@]5(CCN6CC5CC5)[C@H]4O8)cc3C(=O)O)c3ccc(=[N+](CC)CC)cc-3oc2c1`, the result in series [1] was Active.
Consider `NC(CNC(=O)CCOCCOCCOCCOCCNC(=O)CCC(=O)NCCCCCn1cc(-c2ccc(C(=O)N[C@@H]3CC[C@@]4(O)[C@H]5Cc6ccc(O)c7c6[C@@]4(CCN5CC4CC4)[C@H]3O7)cn2)nn1)C(=O)NCC(N)C(=O)NC(CC(=O)O)C(=O)NC(CS)C(=O)O` (stereo partly specified), for which the Drug uptake result (in the series with Kidney [2]; in the series on Intestine [3]; in the series with Spleen; in the series with Liver; in [4]; in series [5]) was “Active” each time. In the series with Heart, the Drug uptake result is given as “Active”.
Regarding `NC(CNC(=O)CCOCCOCCOCCOCCNC(=O)CCC(=O)NCC(=O)NCC(=O)N[C@@H]1CC[C@@]2(O)[C@H]3Cc4ccc(O)c5c4[C@@]2(CCN3CC2CC2)[C@H]1O5)C(=O)NC(CC(=O)O)C(=O)NC(CS)C(=O)O` (stereo partly specified), the Drug uptake entry (in series [6]; with Kidney [7]; with Intestine [8]; in series [9]) was “Active” in each case.
For `CCN(CC)c1ccc2c(-c3ccc(NC(=S)NCCCCCn4cc(-c5ccc(C(=O)N[C@@H]6CC[C@@]7(O)[C@H]8Cc9ccc(O)c%10c9[C@@]7(CCN8CC7CC7)[C@H]6O%10)cn5)nn4)cc3C(=O)O)c3ccc(=[N+](CC)CC)cc-3oc2c1`, the outcome in series [10] and in series [11] was Active.
As for `O=C1CC[C@@]2(O)[C@H]3Cc4ccc(O)c5c4[C@@]2(CCN3CC2CC2)[C@H]1O5` [NALTREXONE], the inhibition in vivo at 0.1 mg/kg in [12] is 84%. The Ki (usually the dissociation constant of the complex between target and ligand, obtained from inhibition or displacement) in series [13] is 10.5 nM.
